CHO-K1 Ca PAM: counter-screen for M1 PAMs: effect in parental CHO-K1 cells; ATP EC20, Fluo-8 calcium fluorescence; 0% at ATP EC20, 100% at ATP max; activation, % at 3 µM; 360,000 tested, 0.02% active; AID 602247;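 active = activation above the run cutoff, the mean activation of all test compounds plus 3 SD, cut at about 40% in these data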;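 also: peak over basal fluorescence ratio in a 140 s read after ATP addition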
OX1R antag-1: blocks the human orexin 1 receptor. CHO/OX1R cells, Fluo-8 calcium fluorescence, orexin A. inhibition, % at 5 µM. 330,000 tested, 0.43% active. AID 434989;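 active = inhibition above its plate's threshold, mean inhibition of all tested compounds on the plate plus 3 SD, cut at about 37% in these data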;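 also: 0% = orexin A challenge wells and 100% = SB-334867-A antagonist wells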
Target sequence (O43613 whole entry, looked up): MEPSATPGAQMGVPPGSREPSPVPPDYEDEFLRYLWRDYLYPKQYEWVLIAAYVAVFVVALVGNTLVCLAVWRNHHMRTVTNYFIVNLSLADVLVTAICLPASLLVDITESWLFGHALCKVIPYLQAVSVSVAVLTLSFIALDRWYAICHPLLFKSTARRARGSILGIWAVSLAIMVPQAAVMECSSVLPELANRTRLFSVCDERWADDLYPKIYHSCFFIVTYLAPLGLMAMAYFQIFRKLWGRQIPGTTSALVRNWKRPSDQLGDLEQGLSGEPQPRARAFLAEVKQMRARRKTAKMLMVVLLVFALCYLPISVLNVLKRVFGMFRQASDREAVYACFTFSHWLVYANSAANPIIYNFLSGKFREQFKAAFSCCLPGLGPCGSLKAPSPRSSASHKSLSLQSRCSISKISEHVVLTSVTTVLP
OX1R antag-2: antagonists of human orexin 1 receptor (OX1R) | inhibition, % at 6.6 µM | AID 485270 | OX1R-expressing cells, FRET antagonist read-out | O43613 | 330,000 tested, 1.8% active; in the data active = inhibition mostly above about 38%, no sharp cut-off; inactive = mostly below about 40%;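 also: 0% = agonist challenge alone and 100% = reference antagonist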
CHO-K1 Ca ag: nonselective activator or artifact in parental CHO-K1 cells | AID 602248 | activation, % at 3 µM | Fluo-8 calcium fluorescence; scaled to maximal ATP response, vehicle zero | 360,000 tested, 0.48% active; in the data active = activation above about 15%;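 also: untransfected CHO-K1 host cells lacking M1 receptor as counterscreen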
CHO-K1 Ca antag: M1 antagonist counterscreen hit in parental CHO-K1 cells | ATP-induced calcium, Fluo-8 fluorescence | 360,000 tested, 0.6% active | AID 602250 | inhibition, % at 3 µM;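 active = inhibition above a per-plate cutoff, the plate's mean sample inhibition plus 3 SD, cut at about 24% in these data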;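 also: 0% = DMSO plus EC80 ATP and 100% = DMSO alone without ATP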
CHO parental Ca: counter-screen: ATP calcium response change in parental CHO cells; parental CHO-K1, ATP-induced calcium, Fluo-8 fluorescence; inhibition, % at 5.6 µM; 330,000 tested, 0.63% active;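 active = inhibition above that plate's mean sample inhibition plus 3 SD, cut at about 26% in these data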;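 also: 0% = ATP-challenged DMSO wells and 100% = DMSO wells without ATP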
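Assay system: parental CHO cells; Read-out basis: percent inhibition of ATP-evoked calcium rise, normalized to controls; Benchmarks: ATP and no-ATP DMSO wells; Compound dosing: single nominal dose of 5.6 µM per compound; Signal: Fluo-8 calcium dye fluorescence; Also added: ATP as calcium-mobilizing challenge; Repeats: singlicate.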
* hit, by the source's call; . = not tested or not shown. Shown are actives, neighbours in structure and some others; about 2.9% of the full set was active somewhere.

SMILES | CHO-K1 Ca PAM | OX1R antag-1 | OX1R antag-2 | CHO-K1 Ca ag | CHO-K1 Ca antag | CHO parental Ca
O=C(Nc1ccc([N+](=O)[O-])cc1)OC1CCS(=O)(=O)C1 (centres undefined) | -3.6 | . | . | 1.0 | -12.4 | .
CCc1cc(C(=O)OCC(=O)NCCc2ccccc2)sc1C | -9.2 | . | . | -0.1 | 3.7 | .
Cc1ccc(NC(=O)c2ccccc2NS(=O)(=O)c2ccc(F)cc2)cc1S(=O)(=O)N1CCCCC1 | -4.3 | -11.2 | 44.9 | 12.4 | 26.1* | 7.4
Cc1ccccc1NC(=O)C(=O)NCC1CCCN1S(=O)(=O)c1cccs1 (centres undefined) | 17.5 | -7.1 | 33.6* | 0.9 | 1.9 | -14.9
CC(=O)c1c(COC(=O)c2cccc(C)c2)nc2ccccc2[n+]1[O-] | -0.5 | -31.5 | 15.4 | 2.7 | 1.1 | -19.4
Oc1ccc(C=NNC(=S)Nc2ccccc2)nc1 | -0.4 | . | . | 0.5 | -1.8 | .
O=C(Nc1ccccc1)Nc1ccc(-n2ccc(C(F)(F)F)n2)cc1 | -18.6 | 37.0 | 23.9 | 16.7* | 25.7* | 41.2*
O=C(OCc1cc(=O)oc2cc(O)ccc12)c1cc(S(=O)(=O)N2CCOCC2)ccc1F | 9.3 | -8.4 | 24.5 | 5.0 | -10.9 | 17.0
COC(=O)c1ccc(NC(=O)c2ccc3nccnc3c2)cc1 | 23.6 | -10.2 | 39.3 | 7.5 | -11.1 | -14.7
CCOC(=O)N1CCC(NC(=O)C2CCCN(S(C)(=O)=O)C2)CC1 (centres undefined) | 9.0 | -12.1 | 2.1 | 0.1 | -20.2 | 7.1
CN(CC(=O)Nc1cccc(S(=O)(=O)N2CCCC2)c1)CC(=O)Nc1ccc(Cl)c(C(F)(F)F)c1 | -10.4 | -2.9 | 13.8 | 6.4 | 31.7* | 53.6*
Cc1ccc2sc(NC(=O)CN3C(=O)CCC3=O)nc2c1C | -5.6 | 9.0 | 11.2 | 0.6 | 29.0* | -2.9
CSc1nc(N)nc(-c2cccs2)c1C#N | -8.1 | 26.7 | 100.6* | 0.1 | 21.4 | 11.7
Fc1ccccc1CCNc1c2c(nc3ncnn13)CCCC2 | -3.9 | 2.8 | 28.9 | 11.9 | -7.0 | -1.9
Cc1cccc(-c2cc3nc(C)cc(C)n3n2)c1 | -14.8 | 20.8 | 64.8* | -0.6 | 21.3 | -6.0
COCCNC(=O)C1(C)CCCN(C(=O)c2ccccc2C(F)(F)F)C1 (centres undefined) | 18.6 | . | . | 0.8 | -6.9 | .
CCCNC(=O)c1cc(C2CCCCN2C(=O)c2ccc3ccccc3c2)on1 (centres undefined) | -2.0 | . | . | 8.2 | 13.0 | .
O=C(N/N=C/c1cccnc1)c1ccc([N+](=O)[O-])cc1Cl | 14.8 | -16.9 | 34.9* | 0.9 | -27.2 | -5.2
Cc1ccc(S(=O)(=O)N2CCCC2C(=O)NC2CCCCC2)cc1 (centres undefined) | -2.8 | 17.1 | 57.4* | 0.1 | -4.3 | -5.4
Cc1ccc(/C=N/NC(=O)c2ccccc2OCc2ccc(F)cc2)o1 | 42.8* | -32.7 | 17.5 | 5.5 | -19.1 | -30.0
O=C(COC(=O)c1ccccc1O)Nc1ccc2ccccc2c1 | -12.4 | 1.1 | 15.3 | 0.1 | 11.1 | 17.6
O=C(Nc1ccccc1C(=O)N1CCCCCC1)c1cccc([N+](=O)[O-])c1 | -20.2 | -8.5 | 53.3* | -0.5 | 7.8 | -30.5
O=C(NC1CCN(Cc2ccccc2)CC1)C1CCN(S(=O)(=O)c2cccc3nsnc23)CC1 | 20.0 | -19.6 | 71.1* | 1.4 | -14.8 | -16.5
FC(F)(F)c1cnc2c(c1)[nH]c(=S)n2-c1ccc(Cl)cc1 | 5.5 | 9.1 | 15.1 | 15.8* | 1.6 | 4.7
Cc1cc(C(=O)NN=C2CCCCCCC2)c2ccccc2n1 | -5.2 | -14.4 | 11.9 | -0.1 | 41.9* | -13.9
SMILES | CHO-K1 Ca PAM | OX1R antag-1 | OX1R antag-2 | CHO-K1 Ca ag | CHO-K1 Ca antag | CHO parental Ca
CCc1nc2ccc(C(=O)NCCOc3ccc(OC)cc3)cn2c1N(C=O)Cc1ccc(OC)cc1 | 10.5 | . | . | 1.3 | 0.9 | .
COc1cccc2cc(C(=O)NCc3ccccc3Br)c(=O)oc12 | 12.3 | -17.3 | 18.6 | 0.1 | -1.4 | 2.5
Cc1ccccc1-n1nc2c(c1NC(=O)C1CCCC1)CS(=O)(=O)C2 | 21.3 | -9.2 | 8.3 | 0.6 | -15.8 | -17.2
COc1ccc(F)cc1-c1cc(C(=O)NCc2cc(C(F)(F)F)cc(C(F)(F)F)c2)[nH]n1 | 13.8 | . | . | 0.5 | -5.9 | .
Cc1cccc(C(=O)NC(=S)NNC(=O)c2ccc(Cl)cc2)c1 | -16.4 | 74.7* | -6.7 | 110.1* | 48.1* | 64.4*
CCSc1nsc(NC(=O)Nc2cccc(OC)c2)n1 | 5.2 | 28.7 | 51.7* | 17.0* | 12.9 | 43.5*
CCOc1ccc(/C=N/NC(=O)Cc2ccccc2)cc1CN1CC2CC(C1)c1cccc(=O)n1C2 (centres undefined) | 7.0 | -7.2 | 14.7 | -0.7 | -17.0 | -32.6
CCc1nnc(NS(=O)(=O)c2ccccc2)s1 | -1.2 | -5.1 | 6.4 | 0.3 | 4.0 | -0.2
COc1ccc(C(O)c2nc(-c3ccccc3C)cs2)cc1 (centres undefined) | 5.4 | . | . | 1.8 | 0.9 | .
O=C(CCCCCN1C(=O)c2cccc3cccc(c23)C1=O)NCCO | 34.0 | -9.2 | 51.5* | 1.8 | -22.0 | -11.3
CC(NS(=O)(=O)c1ccc2c(c1)C(=O)c1cc(S(=O)(=O)NC(C)C(=O)O)ccc1-2)C(=O)O (centres undefined) | -13.1 | -4.8 | 59.8* | 0.2 | 2.0 | 0.9
CCn1c(SCC(=O)Nc2nc(-c3ccc(C)cc3)cs2)nnc1-c1ccccc1O | 14.4 | 35.9 | 55.8 | 3.1 | 4.3 | 32.9*
O=C(Cc1ccc(Br)cc1)Nc1ccc(S(=O)(=O)Nc2ncccn2)cc1 | 10.7 | -7.2 | 6.0 | 0.4 | -9.8 | 0.0
COc1ccc(C(=O)COC(=O)CCN2C(=O)C3C4CCC(C4)C3C2=O)cc1 (centres undefined) | -17.0 | -16.8 | 8.5 | 0.3 | 24.3* | 4.0
COc1cc(/C=C2\SC(=O)NC2=O)ccc1Oc1ccc([N+](=O)[O-])cn1 | 18.0 | -9.3 | 52.7* | 3.1 | -12.5 | -4.5
CN(C)c1ccc(NC(=O)/C=C/c2ccccc2Cl)cc1 | -8.3 | -7.8 | 64.0* | 0.5 | 17.8 | -15.9
Cc1cc(C(=O)NC2CCCc3c2cnn3-c2cccc(C)c2C)n(C)n1 (centres undefined) | -19.7 | 24.6 | 53.9 | 13.2 | 29.6* | 54.6*
COc1ccc(C2=Nn3c([n+](C)c4ccccc43)SC2)cc1 | 9.4 | -33.0 | 41.8* | 0.2 | -16.0 | -17.8
COc1ccc([C@H]2C[C@H](n3cc(C4CC4)nn3)[C@@H](O)CN2C(=O)C2CCCCC2)cc1 | 2.9 | . | . | 0.6 | -4.8 | .

High-throughput results as filed in PubChem.
